What was measured:
[1] = Change in total alpha-tubulin levels in human QBI293 cells at 1 uM after 4 hrs by ELISA relative to control; conditions: qbi293, 4 h
Homo sapiens = species: Homo sapiens; assay: Induction of microtubule stabilization in human QBI293 cells assessed as increase in acetylated tubulin levels at 1 uM after 4 hrs by ELISA relative to control; format: cell-based
How it was run: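 QBI-293 cells grown in DMEM/10% FBS at 37 °C, 5% CO2, plated 6 × 10⁵ cells/well overnight, then treated with vehicle or compound (1 and 10 μM) for 4 h. Lysis was in RIPA with protease inhibitors, 1 mM PMSF and 1 μM TSA, followed by 100000g spin for 30 min. Acetylated α-tubulin was measured by ELISA on BCA-quantified supernatant, reported as fold change vs DMSO, at least triplicate, t test.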

[2] = Change in total alpha-tubulin levels in human QBI293 cells at 10 uM after 4 hrs by ELISA relative to control; format: cell-based; conditions: qbi293, 4 h
How it was run: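 QBI-293 cells grown in DMEM/10% FBS at 37 °C, 5% CO2, plated 6 × 10⁵ cells/well, left overnight, then given vehicle or compound (1 and 10 μM) for 4 h. Cells were lysed in RIPA with protease inhibitors, 1 mM PMSF and 1 μM TSA, then spun at 100000g for 30 min. Total α-tubulin was measured by ELISA, normalized by BCA protein, expressed as fold change vs DMSO, triplicate, two-tailed unpaired t test.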

Rattus norvegicus = species: Rattus norvegicus; assay: Inhibition of 5-LOX-mediated LTB4 production in arachidonic acid-stimulated RBL1 cells at 10 uM preincubated for 2 hrs followed by A23187 induction for 15 mins by LC/MS/MS analysis relative to control
How it was run: (§1)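 RBL-1 cells grown in RPMI/10% FBS, plated 9 × 10⁵ cells/well, held 2 h at 37 °C, then given compound for 2 h (screen at 10 μM, then concentration–response in triplicate). Stimulation was 12 μM A23187 for 15 min. Supernatants were extracted with MeOH/0.01% BHT and LTB₄ quantified by UPLC-MS/MS in negative ion mode.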

[3] = Plasma concentration in mouse at 2 mg/kg, ip administered as cassette dosing after 1 hr by LC-MS/MS method; format: ADME, organism-based
How it was run: (§2)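 Groups of three 2–5-month-old CD-1 or B6SJL mice, sexes kept separate, were cassette-dosed i.p. in DMSO at 2 mg/kg with two or three compounds given together. Plasma and brain homogenate levels were measured at a single time point and scaled proportionally up to 5 mg/kg. The brain/plasma ratio was derived from these, reported as mean ± SD.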

[4] = Inhibition of 5-LOX-mediated LTB4 production in arachidonic acid-stimulated RBL1 cells preincubated for 2 hrs followed by A23187 induction for 15 mins by LC/MS/MS analysis; conditions: Rattus norvegicus, RBL-1; how it was run: as §1
[5] = Ratio of drug level in brain to plasma in mouse at 2 mg/kg, ip administered as cassette dosing; format: ADME, organism-based; conditions: read-out: BPR; how it was run: as §2
Cyclooxygenase = biological target: T1, Cyclooxygenase (Rattus norvegicus, UniProt P35355+Q63921); assay: Inhibition of COX-mediated PGD2/PGE2 production in arachidonic acid-stimulated RBL1 cells preincubated for 2 hrs followed by A23187 induction for 15 mins by LC/MS/MS analysis
T1 sequence (P35355 whole entry): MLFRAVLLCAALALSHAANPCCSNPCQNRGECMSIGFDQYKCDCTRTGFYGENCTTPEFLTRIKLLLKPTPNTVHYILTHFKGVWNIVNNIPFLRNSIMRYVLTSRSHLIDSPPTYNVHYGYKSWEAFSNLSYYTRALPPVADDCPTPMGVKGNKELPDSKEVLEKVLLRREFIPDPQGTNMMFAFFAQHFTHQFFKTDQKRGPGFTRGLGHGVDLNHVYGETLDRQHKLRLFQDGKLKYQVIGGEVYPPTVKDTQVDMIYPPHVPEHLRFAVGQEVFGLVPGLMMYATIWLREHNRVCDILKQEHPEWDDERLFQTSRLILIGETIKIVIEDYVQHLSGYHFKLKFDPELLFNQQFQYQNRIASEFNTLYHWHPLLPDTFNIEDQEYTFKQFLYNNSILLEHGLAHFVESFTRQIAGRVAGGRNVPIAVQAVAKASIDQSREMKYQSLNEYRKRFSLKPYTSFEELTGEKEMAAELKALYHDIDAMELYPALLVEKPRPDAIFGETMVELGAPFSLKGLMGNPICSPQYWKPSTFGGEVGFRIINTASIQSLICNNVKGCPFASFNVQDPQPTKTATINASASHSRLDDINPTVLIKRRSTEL
T1 sequence (Q63921 whole entry): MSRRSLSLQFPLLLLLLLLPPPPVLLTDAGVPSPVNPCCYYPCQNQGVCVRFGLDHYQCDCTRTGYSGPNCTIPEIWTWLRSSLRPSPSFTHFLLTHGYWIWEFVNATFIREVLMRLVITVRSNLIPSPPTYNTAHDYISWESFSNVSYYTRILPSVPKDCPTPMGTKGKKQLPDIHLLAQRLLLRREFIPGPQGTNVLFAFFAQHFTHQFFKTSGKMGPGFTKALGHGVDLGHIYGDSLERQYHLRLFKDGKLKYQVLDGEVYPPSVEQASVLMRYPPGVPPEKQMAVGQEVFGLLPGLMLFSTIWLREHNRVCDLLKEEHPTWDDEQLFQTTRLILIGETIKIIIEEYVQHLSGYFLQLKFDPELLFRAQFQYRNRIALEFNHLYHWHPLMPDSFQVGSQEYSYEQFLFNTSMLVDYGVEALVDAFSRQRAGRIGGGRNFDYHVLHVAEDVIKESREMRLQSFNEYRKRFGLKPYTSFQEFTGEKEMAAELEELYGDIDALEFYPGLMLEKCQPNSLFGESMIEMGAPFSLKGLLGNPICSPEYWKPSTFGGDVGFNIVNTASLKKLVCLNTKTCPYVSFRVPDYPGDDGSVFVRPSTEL
How it was run: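 RBL-1 cells in RPMI/10% FBS, 9 × 10⁵ cells/well, held 2 h, then exposed to compound for 2 h at multiple concentrations in triplicate. Stimulation was 12 μM A23187 for 15 min. Eicosanoids were extracted with MeOH/0.01% BHT, and PGD₂ plus PGE₂ measured by UPLC-MS/MS (negative ion, 351 > 315).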

[6] = Drug uptake in mouse brain at 2 mg/kg, ip administered as cassette dosing after 1 hr by LC-MS/MS method; format: ADME, organism-based; conditions: read-out: Drug uptake; how it was run: as §2

SMILES	FC [1]	inhibition (Rattus norvegicus) [%]	Activity [1]	further results
C[C@H](Nc1c(-c2c(F)cc(OCCCN(C)C)cc2F)c(Cl)nc2ncnn12)C(F)(F)F	0.4			fold change (FC) (Homo sapiens): 6; fold change (FC) [2]: 0.7
C[C@H](Nc1c(-c2c(F)cc(F)cc2F)c(Cl)nc2ncnn12)C(F)(F)F			Non-Toxic	fold change (FC) (Homo sapiens): 2.5
Fc1cccc(F)c1-c1c(Cl)ncn1-c1ccc(Cl)cc1		76	Non-Toxic	concentration at 1 h [3]: 400 nM; IC50 [4]: 13.8 µM; Kp [5]: 1.9; IC50 (Cyclooxygenase): 2.4 µM; concentration at 1 h [6]: 700 nM
Fc1cccc(F)c1-c1cncn1-c1ccc(Cl)cc1		46		fold change (FC) [2]: 1.2
Cc1nc(Cl)c(-c2c(F)ccc(Cl)c2F)n1-c1ccc(Cl)cc1	0.6	84		fold change (FC) (Homo sapiens): 1.7
Cc1nc(Cl)c(-c2c(F)ccc(F)c2F)n1-c1ccc(Cl)c(F)c1	0.7	75		fold change (FC) (Homo sapiens): 3.9; fold change (FC) [2]: 0.8
Cc1nc(C)n(-c2ccc(Cl)cc2)c1-c1c(F)cccc1F		40		fold change (FC) [2]: 1.2
Clc1ccc(-n2cnc(Cl)c2-c2ccccc2)cc1		71	Non-Toxic	concentration at 1 h [3]: 80 nM; IC50 [4]: 12.5 µM; Kp [5]: 2.4; IC50 (Cyclooxygenase): 1 µM; concentration at 1 h [6]: 200 nM
Cc1nc(Cl)n(-c2ccc(Cl)cc2)c1-c1c(F)ccc(Cl)c1F	0.5	54		
CC(C)Cc1ccc(C(C)C(=O)O)cc1 (stereo not given) [IBUPROFEN]		< 10	Non-Toxic	
Cc1nc(Cl)c(-c2c(F)cccc2F)n1-c1ccc(Cl)cc1	0.8	87		fold change (FC) (Homo sapiens): 2.5
CCc1nc(Cl)c(-c2c(F)cccc2F)n1-c1ccc(Cl)cc1		81	Non-Toxic	fold change (FC) (Homo sapiens): 1.8
Clc1ccc(-n2cncc2-c2ccccc2)cc1		16	Non-Toxic	
Cc1ccc(F)c(-c2c(Cl)ncn2-c2ccc(Cl)cc2)c1F	0.8	78		
Fc1cccc(F)c1-c1cncn1-c1ccc(OC(F)(F)F)cc1		55	Non-Toxic	
Fc1cccc(F)c1-c1c(Cl)ncn1-c1ccccc1Cl		56	Non-Toxic	
Clc1ccc(-n2c(-c3ccccc3)cnc2Cl)cc1	1.2	52		
Cc1ncn(-c2ccc(Cl)cc2)c1-c1c(F)ccc(Cl)c1F		71	Non-Toxic	concentration at 1 h [3]: 500 nM; IC50 [4]: 13.4 µM; Kp [5]: 1.4; IC50 (Cyclooxygenase): 12.1 µM; concentration at 1 h [6]: 600 nM
Fc1ccc(F)c(-c2cncn2-c2ccc(OC(F)(F)F)cc2)c1F	1.2	52		

Further lines, with some results ahead:

FC [1]	inhibition (Rattus norvegicus) [%]	SMILES	Activity [1]	further results
0.3	88	COc1cc(F)c(-c2c(Cl)nc(C)n2-c2ccc(Cl)cc2)c(F)c1		fold change (FC) (Homo sapiens): 7.1; fold change (FC) [2]: 0.6
	75	COc1ccc(-n2c(-c3c(F)cc(F)cc3F)cnc2Cl)cc1	Non-Toxic	concentration at 1 h [3]: 210 nM; IC50 [4]: 20.8 µM; Kp [5]: 0.9; IC50 (Cyclooxygenase): 9.8 µM; concentration at 1 h [6]: 210 nM
0.4	88	COc1ccc(F)c(-c2c(Cl)nc(Cl)n2-c2ccc(Cl)cc2)c1F		fold change (FC) (Homo sapiens): 5.1; fold change (FC) [2]: 0.9
	75	Cc1cc(F)c(-c2c(Cl)ncn2-c2ccc(Cl)cc2)c(F)c1	Non-Toxic	concentration at 1 h [3]: 110 nM; IC50 [4]: 11.7 µM; Kp [5]: 2.5; IC50 (Cyclooxygenase): 1.8 µM; concentration at 1 h [6]: 300 nM
	86	COc1ccc(-n2cnc(Cl)c2-c2c(F)cc(F)cc2F)cc1	Non-Toxic	IC50 [4]: 9.7 µM; IC50 (Cyclooxygenase): 2.4 µM
	96	Fc1ccc(F)c(-c2cnc(Cl)n2-c2ccc(Cl)cc2)c1	Non-Toxic	concentration at 1 h [3]: 60 nM; IC50 [4]: 2.5 µM; Kp [5]: 3.3; IC50 (Cyclooxygenase): 2.2 µM; concentration at 1 h [6]: 200 nM
0.9	69	Cc1ccc(F)c(-c2cnc(Cl)n2-c2ccc(Cl)cc2)c1F		fold change (FC) [2]: 0.8
	38	Fc1cccc(F)c1-c1cnc(Cl)n1-c1ccccc1Cl	Non-Toxic	
0.3	38	COc1cc(F)c(-c2c(Cl)nc(Cl)n2-c2ccc(Cl)cc2)c(F)c1		fold change (FC) (Homo sapiens): 3.3; fold change (FC) [2]: 0.6
	46	Fc1cc(F)c(-c2c(Cl)ncn2-c2ccc(Cl)cc2)c(F)c1	Non-Toxic	
	73	Cc1cc(F)c(-c2cnc(Cl)n2-c2ccc(Cl)cc2)c(F)c1	Non-Toxic	
	74	Cc1ncn(-c2ccc(Cl)cc2)c1-c1c(F)ccc(F)c1F		concentration at 1 h [3]: 200 nM; IC50 [4]: 23.7 µM; fold change (FC) [2]: 1.2; Kp [5]: 1.9; IC50 (Cyclooxygenase): 4.7 µM; concentration at 1 h [6]: 400 nM
	24	Fc1ccc(F)c(-c2cnc(Cl)n2-c2ccc(Cl)cc2)c1F	Non-Toxic	
	58	Cc1nc(Cl)n(-c2ccc(Cl)cc2)c1-c1c(F)ccc(F)c1F	Non-Toxic	
	57	Fc1ccc(-c2cnc(Cl)n2-c2ccc(Cl)cc2)cc1	Non-Toxic	
	24	Fc1cc(F)c(-c2cncn2-c2ccc(Cl)cc2)c(F)c1	Non-Toxic	

— ChEMBL document CHEMBL4014332, “Multitargeted Imidazoles: Potential Therapeutic Leads for Alzheimer's and Other Neurodegenerative Diseases” (J Med Chem, 2017)
